Experimental data published in ChEMBL document CHEMBL1139526, “Synthesis, antiviral activity, and mechanism of drug resistance of D- and L-2',3'-didehydro-2',3'-dideoxy-2'-fluorocarbocyclic nucleosides” (J Med Chem, 2005).

What was measured:
PBMC [1] = assay: Effective concentration to inhibit HIV-1 activity in human peripheral blood mononuclear cells; assay type: functional, cell-based
How it was run: (§1)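 HIV-1 LAI was the reference virus. Human PBM cells were infected in bulk for 1 h at 100 TCID50/1 × 10⁷ cells (flask) or 200 TCID50/6 × 10⁵ cells/well. Cells went into 10-fold serial compound dilutions in RPMI-1640 with 16% FBS, DEAE-dextran and IL-2, 5 days at 37 °C. Read-out was supernatant RT activity ([³H]TTP, poly(rA)·oligo(dT)). EC50 was taken by the median effect method.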

PBMC [2] = assay: Inhibitory concentration was determined against PHA stimulated human peripheral blood mononuclear cells; assay type: functional, cell-based
How it was run: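 Uninfected PHA-stimulated PBM cells from healthy HIV/HBV-seronegative donors were isolated by Ficoll-Hypaque and seeded at 5 × 10⁴ cells/well. Cells were incubated 5 days at 37 °C with 10-fold serial dilutions. Read-out was MTT reduction at 570 nm after overnight dye and solubilization. IC50 was taken by median-effect analysis.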

CCRF-CEM = assay: Inhibitory concentration against CEM cell line; assay type: functional, cell-based; settings: Homo sapiens
How it was run: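 CEM T-lymphoblastoid cells in log phase, 2.5 × 10³ cells/well, were exposed to 10-fold serial dilutions for 4 days at 37 °C and 5% CO₂. MTT was added overnight, then solubilized, with absorbance read at 570 nm. IC50 was taken from median-effect analysis.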

Vero = assay: Inhibitory concentration against uninfected Vero cells; assay type: functional, cell-based; settings: Chlorocebus sabaeus
How it was run: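 Uninfected Vero cells in log phase, 5 × 10³ cells/well, were exposed to 10-fold serial drug dilutions for 3 days at 37 °C. Viability was read by MTT overnight, solubilized, at 570 nm. IC50 came from the median effect method.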

PBMC [3] = assay: In vitro effective concentration against HIV-1 in human peripheral blood mononuclear cells; assay type: functional, cell-based; how it was run: as §1
PBMC [4] = assay: In vitro effective concentration against HBV in human peripheral blood mononuclear cells; assay type: functional, cell-based
PBMC [5] = assay: Fold increase in ratio of EC50 against HIV-1 M184V to that of EC50 against HIV-1wild type; assay type: functional, Homo sapiens
How it was run: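 PHA-stimulated human PBM cells infected in bulk for 1 h with the molecular clones HIV-1 xxBru (wild type) or M184Vpitt, then added to 10-fold serial drug dilutions. Cultured 5 days at 37 °C. Supernatant virus was pelleted and its RT activity measured by [3H]TTP incorporation on poly(rA)·oligo(dT). EC50 by the median effect method; fold increase = EC50 M184V / EC50 xxBru.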

PBMC [6] = assay: (§2) In vitro effective concentration against […] wild type HIV-1 in human peripheral blood mononuclear cells; assay type: functional
How it was run: (§3)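 Molecular clones were used: wild-type HIV-1 xxBru and lamivudine-resistant HIV-1 M184Vpitt. Human PBM cells were infected in bulk for 1 h, then cultured in 10-fold serial compound dilutions with IL-2 for 5 days at 37 °C. Pelleted supernatant virus was assayed for RT activity, 2 h at 37 °C with [³H]TTP. EC50/EC90 came from median-effect analysis. Fold increase is M184V EC50 over xxBRU EC50.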

PBMC [7] = assay: In vitro effective concentration against Lamivudine resistant HIV-1 mutant M184V in human peripheral blood mononuclear cells; assay type: functional
PBMC [8] = assay: as §2; assay type: functional, cell-based; how it was run: as §3
PBMC [9] = tested on: PBMC
MT4 = assay: In vitro effective concentration against HIV-1 in MT-4 cells; assay type: functional, cell-based; settings: Homo sapiens

Nc1ccn([C@H]2C[C@@H](CO)C=C2F)c(=O)n1
EC50 (PBMC [1]): 37.7 µM | IC50 (PBMC [2]): > 100 µM | IC50 (CCRF-CEM): > 100 µM | IC50 (Vero): > 100 µM

Nc1ccn([C@@H]2S[C@H](CO)C=C2F)c(=O)n1
EC50 (PBMC [3]): 1.3 µM

Nc1ccn([C@@H]2C[C@H](CO)C=C2F)c(=O)n1
EC50 (PBMC [1]): > 100 µM | IC50 (PBMC [2]): > 100 µM | IC50 (CCRF-CEM): > 100 µM | IC50 (Vero): > 100 µM

Nc1nc(=O)n([C@H]2C=C(F)[C@@H](CO)S2)cc1F
EC50 (PBMC [3]): 0.15 µM

Cc1cn([C@H]2C[C@@H](CO)C=C2F)c(=O)[nH]c1=O
EC50 (PBMC [1]): > 100 µM | IC50 (PBMC [2]): > 100 µM | IC50 (CCRF-CEM): > 100 µM | IC50 (Vero): > 100 µM

O=c1ccn([C@@H]2C[C@H](CO)C=C2F)c(=O)[nH]1
EC50 (PBMC [1]): > 100 µM | IC50 (PBMC [2]): > 100 µM | IC50 (CCRF-CEM): > 100 µM | IC50 (Vero): > 100 µM

Nc1ncnc2c1ncn2[C@@H]1C[C@H](CO)C=C1F
EC50 (PBMC [3]): 72.8 µM | EC50 (PBMC [1]): 72.8 µM | IC50 (PBMC [2]): > 100 µM | IC50 (CCRF-CEM): > 100 µM | IC50 (Vero): > 100 µM

OC[C@H]1C=C(F)[C@@H](n2cnc3c(O)ncnc32)C1
EC50 (PBMC [1]): > 100 µM | IC50 (PBMC [2]): > 100 µM | IC50 (CCRF-CEM): 91.3 µM | IC50 (Vero): > 100 µM

O=c1ccn([C@H]2C[C@@H](CO)C=C2F)c(=O)[nH]1
EC50 (PBMC [1]): > 100 µM | IC50 (PBMC [2]): > 100 µM | IC50 (CCRF-CEM): > 100 µM | IC50 (Vero): > 100 µM

Nc1nc(O)c2ncn([C@H]3C[C@@H](CO)C=C3F)c2n1
EC50 (PBMC [1]): > 100 µM | IC50 (PBMC [2]): > 100 µM | IC50 (CCRF-CEM): > 100 µM | IC50 (Vero): > 100 µM

Nc1nc(=O)n([C@@H]2O[C@H](CO)C=C2F)cc1F
EC50 (PBMC [3]): 0.17 µM | EC50 (PBMC [4]): 0.22 µM

Nc1nc(O)c2ncn([C@@H]3C[C@H](CO)C=C3F)c2n1
EC50 (PBMC [3]): 37.8 µM | EC50 (PBMC [1]): 37.8 µM | IC50 (PBMC [2]): > 100 µM | IC50 (CCRF-CEM): > 100 µM | IC50 (Vero): > 100 µM

Nc1ncnc2c1ncn2[C@@H]1O[C@H](CO)C=C1F
EC50 (PBMC [3]): 1.5 µM | EC50 (PBMC [4]): 1.7 µM

Nc1ccn([C@H]2C=C(F)[C@@H](CO)S2)c(=O)n1
EC50 (PBMC [3]): 0.12 µM

Nc1ncnc2c1ncn2[C@H]1C[C@@H](CO)C=C1F
Fold increase (PBMC [5]): 98 | EC50 (PBMC [1]): 0.77 µM | EC90 (PBMC [6]): 8.34 µM | EC90 (PBMC [7]): > 100 µM | EC50 (PBMC [8]): 0.77 µM | IC50 (PBMC [2]): > 100 µM | IC50 (CCRF-CEM): > 100 µM | IC50 (Vero): > 100 µM | EC50 (PBMC [9]): 75.3 µM

Nc1ccn([C@@H]2O[C@H](CO)C=C2F)c(=O)n1
EC50 (PBMC [3]): 0.51 µM | EC50 (PBMC [4]): 0.8 µM

OC[C@@H]1C=C(F)[C@H](n2cnc3c(O)ncnc32)C1
EC50 (PBMC [1]): > 100 µM | IC50 (PBMC [2]): > 100 µM | IC50 (CCRF-CEM): > 100 µM | IC50 (Vero): > 100 µM

Cc1cn([C@@H]2C[C@H](CO)C=C2F)c(=O)[nH]c1=O
EC50 (PBMC [1]): > 100 µM | IC50 (PBMC [2]): > 100 µM | IC50 (CCRF-CEM): > 100 µM | IC50 (Vero): > 100 µM

Nc1nc(=O)n([C@H]2C=C(F)C(CO)O2)cc1F (single isomer, unassigned)
EC50 (PBMC [3]): 0.82 µM

Nc1ncnc2c1ncn2[C@H]1C=C(F)C(CO)O1 (single isomer, unassigned)
EC50 (PBMC [3]): 4.4 µM

Nc1nc2c(ncn2[C@H]2C=C[C@@H](CO)C2)c(=O)[nH]1 [CARBOVIR]
EC50 (PBMC [3]): 0.55 µM | IC50 (MT4): 4.6 µM

Nc1ccn([C@@H]2CS[C@H](CO)O2)c(=O)n1 [LAMIVUDINE]
EC90 (PBMC [6]): 0.25 µM | EC50 (PBMC [8]): 0.027 µM

Cc1cn([C@H]2C[C@H](N=[N+]=[N-])[C@@H](CO)O2)c(=O)[nH]c1=O [ZIDOVUDINE]
EC50 (PBMC [1]): 0.0018 µM | IC50 (PBMC [2]): > 100 µM
